Published values gathered from unrelated publications.
Protocols differ between the studies behind these lines.
Target: Serine/threonine-protein kinase 16 (STK16, Homo sapiens, UniProt O75716)

FC(F)(F)Oc1cccc(-c2cnc3ccc(-c4ccncc4)nn23)c1 — activity vs control (enzyme activity, inhibitor, radiometric; 5 µM): 118%
CS(=O)(=O)N1CCCC(NC(=O)[C@H](CCC2CCCCC2)NC(=O)c2ccc(CNc3ncnc4c3nnn4-c3ccccc3)cc2)C1 (stereo partly shown) — remaining binding (cell-free assay, competition with immobilised ligand; 0.1 µM): 100%
Nc1ncnc2occ(-c3ccc(NC(=O)Nc4cc(C(F)(F)F)ccc4F)cc3)c12 — remaining signal (cell-free assay, inhibitor; 20 µM): 84%
CNC(=O)c1cc(Oc2ccc(NC(=O)Nc3ccc(Cl)c(C(F)(F)F)c3)cc2)ccn1 — remaining signal (cell-free assay; 0.5 µM): 105%
Cn1cnc(Br)c1C1=CN(c2ncnc3[nH]cnc23)CCS1 — inhibition (enzyme activity, inhibitor, radiometric; 50 nM): 38.5%
O=C1Nc2ccc(Cl)cc2C1=Cc1cc(Cl)c(O)c(Cl)c1 — remaining signal (cell-free assay; 0.5 µM): 90.2%
Cn1cc(Cl)c2c(Oc3c(F)cc(Nc4cc(Cl)nc(N)n4)cc3F)ccnc21 — remaining binding (cell-free assay, competition with immobilised ligand; 0.1 µM): 100%
Cc1ccc(C(=O)Nc2ccc(CN3CCN(C)CC3)c(C(F)(F)F)c2)cc1C#Cc1cnc2cccnn12 — remaining activity (enzyme activity, inhibitor; 23.5 nM): 94%
O=C1NC(=O)c2cc(Nc3ccc(F)cc3)c(Nc3ccc(F)cc3)cc21 — remaining signal (cell-free assay; 0.5 µM): 85.8%
CCCCNc1ncc2c(-c3ccc(F)cc3)nn(C[C@H]3CC[C@H](N)CC3)c2n1 — inhibition (target engagement in cells, inhibitor, chemoproteomics; 20 mM): 56.4%
CN([C@@H]1CCc2c(CC(=O)O)c3cc(S(C)(=O)=O)ccc3n2C1)S(=O)(=O)c1ccc(F)cc1 — remaining binding (cell-free assay, competition with immobilised ligand; 1 µM): 95%
COc1cc(-c2cc(-c3ccc(N4CCNCC4)cc3)cnc2C)cc(OC)c1OC — inhibition (enzyme activity, inhibitor; 1 µM): 8%
COc1cc(Nc2cnc(C#N)c(O[C@H](C)CN(C)C)n2)ncc1-c1cnn(C)c1 — remaining activity (enzyme activity, inhibitor, radiometric; 10 µM): 91%
Cn1cncc1C1=CN(c2ncnc3[nH]cnc23)CCS1 — inhibition (enzyme activity, inhibitor, radiometric; 50 nM): 22%
O=C(O)c1cc(-c2ccc(C3CCNCC3)cc2)c2ccc(-c3ccc(C(F)(F)F)cc3)cc2c1 — remaining binding (cell-free assay, competition with immobilised ligand; 1 µM): 100%
COc1cc(Cl)c(C(=O)N[C@@H](CN[C@H]2CC[C@@H](N)CC2)Cc2ccc(C#N)cc2)cc1-c1ccc(CN[C@H](C)c2ccc(C)cc2)o1 — remaining activity (enzyme activity, inhibitor; 1 µM): 95%
CC(C)(O)[C@H]1CC[C@H](Nc2ccc3ncc(-c4cccc(C(F)(F)F)c4)n3n2)CC1 — remaining activity (enzyme activity, inhibitor; 1 µM): 78.7%
O=C(Nc1cnn(-c2csc(C(=O)NC3COC3)c2)c1)Nc1c(F)cccc1Cl — remaining activity (enzyme activity, inhibitor; 5 µM): 107%
CCS(=O)(=O)c1cc2cc(C[C@@](O)(CC(C)(C)c3ccc(F)cc3C(N)=O)C(F)(F)F)[nH]c2cn1 — remaining binding (cell-free assay, competition with immobilised ligand; 1 µM): 91%
